Experimental data from ChEMBL document CHEMBL1153615, “Antiproliferative activity of arborescidine alkaloids and derivatives” (Eur J Med Chem, 2009).

Experiments:
MRC5 = assay: Cytotoxicity against human MRC5 cells after 3 days by MTT assay; assay type: cell-based; conditions: MRC5, 72 h
Outline: (§1)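 Human ATCC lines (MRC-5 normal lung fibroblasts, AGS gastric adenocarcinoma, HL-60 leukemia, SK-MES-1 lung cancer, J82 bladder carcinoma) seeded at 50,000 cells/mL in 96-well plates. Compounds added one day later in medium at 0 up to 100 µM for 3 days. Read-out by MTT reduction against untreated controls, with etoposide as reference. IC50 reported for S- and R-configured compounds.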

AGS = assay: Cytotoxicity against human AGS cells after 3 days by MTT assay; assay type: functional, cell-based; conditions: 72 h; outline: as §1
J82 = assay: Cytotoxicity against human J82 cells after 3 days by MTT assay; assay type: functional, cell-based; conditions: J82, 72 h; outline: as §1
SK-MES-1 = assay: Cytotoxicity against human SKMES1 cells after 3 days by MTT assay; assay type: functional, cell-based; conditions: SK-MES-1, 72 h; outline: as §1
HL-60 = assay: Cytotoxicity against human HL60 cells after 3 days by MTT assay; assay type: functional, cell-based; conditions: HL-60, 72 h; outline: as §1
KB = assay: Cytotoxicity against human KB cells at 30 uM; assay type: functional

## C=CCCC[C@H]1c2[nH]c3ccccc3c2CCN1C(=O)OC
MRC5
  IC50: > 100 µM
AGS
  IC50: > 100 µM
J82
  IC50: > 100 µM
SK-MES-1
  IC50: > 100 µM
HL-60
  IC50: > 100 µM

## C=CCCCC1c2[nH]c3ccccc3c2CCN1C (stereo not given)
MRC5
  IC50: 42.2 µM
AGS
  IC50: 34.5 µM
J82
  IC50: 76.4 µM
SK-MES-1
  IC50: 58.6 µM
HL-60
  IC50: > 100 µM

## CN1CCc2c3n(c4cc(Br)ccc24)C=CCC[C@@H]31
MRC5
  IC50: > 100 µM
AGS
  IC50: > 100 µM
J82
  IC50: 45.5 µM
SK-MES-1
  IC50: 91.3 µM
HL-60
  IC50: > 100 µM
KB
  Activity: 100%

## C=CCCCC1=NCCc2c1[nH]c1ccccc21
MRC5
  IC50: 44.6 µM
AGS
  IC50: 40.3 µM
J82
  IC50: 47.6 µM
SK-MES-1
  IC50: 36.1 µM
HL-60
  IC50: > 100 µM

## COC(=O)N1CCc2c([nH]c3ccccc23)[C@@H]1CCCC(O)CO (stereo not given in full)
MRC5
  IC50: > 100 µM
AGS
  IC50: 63.1 µM
J82
  IC50: > 100 µM
SK-MES-1
  IC50: 88.3 µM
HL-60
  IC50: > 100 µM

## CN1CCc2c3n(c4cc(Br)ccc24)[C@@H](O)CCC[C@@H]31
MRC5
  IC50: 31.9 µM
AGS
  IC50: 30.9 µM
J82
  IC50: > 100 µM
SK-MES-1
  IC50: > 100 µM
HL-60
  IC50: > 100 µM
KB
  Activity: 100%

## C=CCCC[C@@H]1NCCc2c1[nH]c1ccccc21
MRC5
  IC50: 20.1 µM
AGS
  IC50: 14.3 µM
J82
  IC50: 25.7 µM
SK-MES-1
  IC50: 19.1 µM
HL-60
  IC50: 69.3 µM

## COC(=O)N1CCc2c3n(c4cc(Br)ccc24)[C@@H](O)CCC[C@@H]31
MRC5
  IC50: 60 µM
AGS
  IC50: 22.8 µM
J82
  IC50: 16.4 µM
SK-MES-1
  IC50: 18.1 µM
HL-60
  IC50: > 100 µM

## COC(=O)N1CCc2c3n(c4ccccc24)[C@@H](O)CCC[C@@H]31
MRC5
  IC50: 35.7 µM
AGS
  IC50: 16.8 µM
J82
  IC50: 72.8 µM
SK-MES-1
  IC50: 25.1 µM
HL-60
  IC50: 96.6 µM

## C=CCCCC1=NCCc2c1[nH]c1cc(Br)ccc21
MRC5
  IC50: 40.1 µM
AGS
  IC50: 26.9 µM
J82
  IC50: 39.3 µM
SK-MES-1
  IC50: 39.7 µM
HL-60
  IC50: > 100 µM

## C=CCCCC1c2[nH]c3cc(Br)ccc3c2CCN1C (stereo not given)
MRC5
  IC50: 78.9 µM
AGS
  IC50: 69.9 µM
J82
  IC50: 78.8 µM
SK-MES-1
  IC50: 75.8 µM
HL-60
  IC50: > 100 µM

## C=CCCC[C@@H]1NCCc2c1[nH]c1cc(Br)ccc21
MRC5
  IC50: 18.1 µM
AGS
  IC50: 8.8 µM
J82
  IC50: 18.9 µM
SK-MES-1
  IC50: 12.7 µM
HL-60
  IC50: > 100 µM

## COC(=O)N1CCc2c([nH]c3cc(Br)ccc23)[C@@H]1CCCC=O
MRC5
  IC50: 53.6 µM
AGS
  IC50: 21.4 µM
J82
  IC50: 74.9 µM
SK-MES-1
  IC50: 48.2 µM
HL-60
  IC50: 99.4 µM

## COC(=O)N1CCc2c([nH]c3cc(Br)ccc23)[C@@H]1CCCC(O)CO (stereo not given in full)
MRC5
  IC50: > 100 µM
AGS
  IC50: > 100 µM
J82
  IC50: > 100 µM
SK-MES-1
  IC50: > 100 µM
HL-60
  IC50: > 100 µM

## Brc1ccc2c3c([nH]c2c1)[C@@H]1CCCCN1CC3 [ARBORESCIDINE A]
MRC5
  IC50: 71.6 µM
AGS
  IC50: 65.3 µM
J82
  IC50: > 100 µM
SK-MES-1
  IC50: > 100 µM
HL-60
  IC50: 34.5 µM
KB
  Activity: 100%

## CN1CCc2c3n(c4ccccc24)[C@@H](O)CCC[C@@H]31 [DESBROMOARBORESCIDINE C]
MRC5
  IC50: > 100 µM
AGS
  IC50: > 100 µM
J82
  IC50: > 100 µM
SK-MES-1
  IC50: > 100 µM
HL-60
  IC50: > 100 µM

## CN1CCc2c3n(c4ccccc24)C=CCC[C@@H]31 [DESBROMOARBORESCIDINEB]
MRC5
  IC50: 62.6 µM
AGS
  IC50: 41.7 µM
J82
  IC50: 29.5 µM
SK-MES-1
  IC50: 32.3 µM
HL-60
  IC50: > 100 µM

## COc1cc([C@@H]2c3cc4c(cc3[C@@H](O[C@@H]3O[C@@H]5CO[C@@H](C)O[C@H]5[C@H](O)[C@H]3O)[C@H]3COC(=O)[C@H]23)OCO4)cc(OC)c1O [ETOPOSIDE]
J82
  IC50: 2.5 µM
SK-MES-1
  IC50: 2.8 µM
